Measurements taken from ChEMBL document CHEMBL2385038, “Bioactive dibenzocyclooctadiene lignans from the stems of Schisandra neglecta” (J Nat Prod, 2013).

How the values were obtained:
A549 = test: Cytotoxicity against human A549 cells after 3 days by MTT assay; format: functional, cell-based; conditions: A549, 72 h
Method in brief: (§1)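 MTT viability assay on NB4 (acute promyelocytic leukemia), A549 (lung adenocarcinoma), SHSY5Y (neuroblastoma), PC3 (prostate) and MCF7 (breast adenocarcinoma) cells, reported as IC50. Paclitaxel was the positive control. Performed in triplicate.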

MCF7 = test: Cytotoxicity against human MCF7 cells after 3 days by MTT assay; format: functional, cell-based; conditions: MCF7, 72 h; method in brief: as §1
[1] = Therapeutic index, ratio of CC50 for human C8166 cells to EC50 for HIV-1 3B; format: cell-based; conditions: read-out: Ratio CC50/EC50
[2] = Cytotoxicity against human C8166 cells after 3 days by MTT assay; format: cell-based
Method in brief: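 Viability of uninfected C8166 cells was measured by MTT to give CC50, alongside the anti-HIV-1 assay. Performed in triplicate.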

NB-4 = test: Cytotoxicity against human NB4 cells after 3 days by MTT assay; format: functional, cell-based; conditions: NB-4, 72 h; method in brief: as §1
[3] = Cytotoxicity against human SH-SY5Y cells after 3 days by MTT assay; format: functional, cell-based; conditions: 72 h; method in brief: as §1
[4] = test system: Human immunodeficiency virus 1; test: Antiviral activity against HIV-1 3B infected in human C8166 cells assessed as inhibition of virus-induced cytopathic effect after 3 days by Syncytia Assay; format: functional, organism-based; conditions: Human immunodeficiency virus 1, 3B, C8166, 72 h
Method in brief: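 Inhibition of HIV-1-induced cytopathic effect in C8166 cells, expressed as EC50. Azidothymidine (AZT) served as the positive control. Performed in triplicate.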

PC-3 = test: Cytotoxicity against human PC3 cells after 3 days by MTT assay; format: functional, cell-based; conditions: PC-3, 72 h; method in brief: as §1

SMILES | IC50 (A549) | IC50 (MCF7) | selectivity ratio [1] | CC50 at 72 h [2] | IC50 (NB-4) | IC50 [3] | EC50 [4] | IC50 (PC-3)
COc1cc(CO)c(-c2c(C[C@H](C)C(C)=O)cc3c(c2OC)OCO3)c(OC)c1OC [SCHISPHENONE] | > 10 µM | > 10 µM | 12.3 | 156 µM | > 10 µM | > 10 µM | 12.7 µM | 8.9 µM
COc1cc2c(c(OC)c1OC)-c1c(cc(OC)c(OC)c1OC)[C@H](OCC(C)C)[C@@H](C)[C@@H](C)C2 | > 10 µM | > 10 µM | > 33.7 | > 200 µM | > 10 µM | > 10 µM | 5.9 µM | > 10 µM
COc1cc2c(c(OC)c1OC)-c1c(cc3c(c1OC)OCO3)[C@H](OC(=O)C=C(C)C)[C@@](C)(O)[C@@H](C)C2 [GOMISIN F] | > 10 µM | > 10 µM | 7.5 | 61.9 µM | > 10 µM | > 10 µM | 8.3 µM | > 10 µM
COc1c2c(cc(CC(C)=O)c1-c1c(CC(C)=O)cc3c(c1OC)OCO3)OCO2 | > 6.5 µM | > 10 µM | 14.1 | 54.5 µM | 7.3 µM | 8.2 µM | 3.9 µM | > 10 µM
COc1c(O)cc2c(c1OC)-c1c(cc(O)c(OC)c1OC)[C@H](OCc1ccccc1)[C@@H](C)[C@@H](C)C2 [MARLIGNAN G] | 8.6 µM | > 10 µM |  |  | > 10 µM | > 10 µM |  | 9.5 µM
C/C=C(/C)C(=O)O[C@H]1c2cc(OC)c(OC)c(OC)c2-c2c(cc(OC)c(OC)c2OC)C[C@H](C)[C@]1(C)O | > 10 µM | > 10 µM | 7.4 | 84.7 µM | > 10 µM | 7.8 µM | 11.5 µM | > 10 µM
Cc1cn([C@H]2C[C@H](N=[N+]=[N-])[C@@H](CO)O2)c(=O)[nH]c1=O [ZIDOVUDINE] |  |  |  | > 200 µM |  |  | 0.034 µM | 
COc1cc2c(c(OC)c1OC)-c1c(cc3c(c1OC)OCO3)C[C@H](C)[C@H](C)[C@H]2OC(C)=O [RUBSCHISANTHERIN] | > 10 µM | > 10 µM | 18.2 | 85.2 µM | > 10 µM | > 10 µM | 4.7 µM | > 10 µM
COc1c(O)c(C(=O)O)c2c(c1OC)-c1c(cc3c(c1OC)OCO3)[C@H](O)[C@H](C)[C@H](C)C2 | 5.9 µM | > 10 µM | 55.3 | 75.2 µM | > 10 µM | > 10 µM | 1.4 µM | 9.2 µM
COc1cc2c(c(O)c1OC)-c1c(cc(OC)c(OC)c1OC)[C@H](OC(=O)c1ccccc1)[C@@H](C)[C@@](C)(O)[C@H]2OC(C)=O | > 10 µM | 9.7 µM | 17.8 | 147 µM | 7.4 µM | > 10 µM | 8.3 µM | > 10 µM
CC(=O)O[C@H]1C(=O)[C@@]2(C)[C@H]([C@H](OC(=O)c3ccccc3)[C@]3(O)C[C@H](OC(=O)[C@H](O)[C@@H](NC(=O)c4ccccc4)c4ccccc4)C(C)=C1C3(C)C)[C@]1(OC(C)=O)CO[C@@H]1C[C@@H]2O [PACLITAXEL] | 0.02 µM |  |  |  | 0.03 µM | 0.2 µM |  | 
COc1cc(CC(C)=O)c(-c2c(CC(C)=O)cc(OC)c(OC)c2O)c(O)c1OC | 8.6 µM | 7.8 µM | 9.2 | 38.8 µM | 2.9 µM | 3.3 µM | 4.2 µM | 5.1 µM
C/C=C(/C)C(=O)O[C@H]1c2cc(OC)c(OC)c(OC)c2-c2c(cc3c(c2OC)OCO3)[C@H](OC(C)=O)[C@H](C)[C@@H]1C [INTERIOTHERIN C] | > 10 µM | > 10 µM |  |  | > 10 µM | > 10 µM |  | > 10 µM
COc1c(O)cc2c(c1OC)-c1c(cc3c(c1OC)OCO3)[C@H](OC(=O)C(C)C)[C@H](C)[C@H](C)C2 | > 10 µM | > 10 µM | 18.1 | 149 µM | > 10 µM | > 10 µM | 8.2 µM | > 10 µM
COc1cc2c(c(OC)c1OC)-c1c(cc(O)c(OC)c1OC)[C@H](OCC(C)C)[C@@H](C)[C@@H](C)C2 | > 10 µM | > 10 µM | > 58 | > 200 µM | > 10 µM | > 10 µM | 3.5 µM | > 10 µM
COc1c(OC)c(C(=O)O)c2c(c1OC)-c1c(cc3c(c1OC)OCO3)[C@H](O)[C@H](C)[C@H](C)C2 | 6.8 µM | 7.4 µM | 40.3 | 86.7 µM | > 10 µM | > 10 µM | 2.2 µM | > 10 µM
COc1cc2c(c(OC)c1OC)-c1c3cc4c(c1OC[C@@H](C)[C@@](C)(O)C(=O)O[C@@H]2[C@@](C)(O)[C@@H](C)C3)OCO4 |  |  | 18.9 | 186 µM |  |  | 9.8 µM | 
COc1cc2c(c(OC)c1OC)-c1c(cc3c(c1OC)OCO3)[C@H](O)[C@H](C)[C@H](C)C2 [ISOGOMISIN O] | > 10 µM | > 10 µM |  |  | > 10 µM | > 10 µM |  | > 10 µM
COc1cc2c(c(O)c1OC)-c1c(cc3c(c1OC)OCO3)C[C@H](C)[C@H](C)C2 (racemic) | > 10 µM | > 10 µM |  |  | > 10 µM | > 10 µM |  | > 10 µM
COc1cc2c(c(OC)c1OC)-c1c(cc(O)c(OC)c1OC)C[C@H](C)[C@@](C)(O)C2 |  |  | 15.1 | 124 µM |  |  | 8.2 µM | 
